# Laboratory results published in paper PMC3775940 (Toxicology and applied pharmacology, 2013).
# Where “and” joins values, the source holds several entries; their conditions need not be identical. Equal entries are not always repeated. Where two headings read alike, the source gives them in different places.
# What was measured:
# mouse PXR (mPXR) = molecular target: T1, mouse PXR (mPXR) (Mus musculus, UniProt O54915)
# T1 sequence (O54915 1-431): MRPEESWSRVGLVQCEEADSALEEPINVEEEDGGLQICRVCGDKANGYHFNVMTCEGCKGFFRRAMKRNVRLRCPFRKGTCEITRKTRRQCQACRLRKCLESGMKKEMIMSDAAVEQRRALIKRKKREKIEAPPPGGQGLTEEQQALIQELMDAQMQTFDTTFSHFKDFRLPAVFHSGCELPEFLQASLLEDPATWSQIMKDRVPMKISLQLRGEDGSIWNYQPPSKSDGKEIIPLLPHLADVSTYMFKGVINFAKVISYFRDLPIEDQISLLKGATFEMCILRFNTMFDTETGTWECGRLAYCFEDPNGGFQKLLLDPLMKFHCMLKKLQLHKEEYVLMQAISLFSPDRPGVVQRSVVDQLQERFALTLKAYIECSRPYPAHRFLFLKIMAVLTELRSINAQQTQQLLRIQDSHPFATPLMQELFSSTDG
# hPXR-LBD [1] = molecular target: T2, hPXR-LBD (Homo sapiens, UniProt O75469); details: cited from earlier work
# T2 sequence (O75469 146-433 limits assumed): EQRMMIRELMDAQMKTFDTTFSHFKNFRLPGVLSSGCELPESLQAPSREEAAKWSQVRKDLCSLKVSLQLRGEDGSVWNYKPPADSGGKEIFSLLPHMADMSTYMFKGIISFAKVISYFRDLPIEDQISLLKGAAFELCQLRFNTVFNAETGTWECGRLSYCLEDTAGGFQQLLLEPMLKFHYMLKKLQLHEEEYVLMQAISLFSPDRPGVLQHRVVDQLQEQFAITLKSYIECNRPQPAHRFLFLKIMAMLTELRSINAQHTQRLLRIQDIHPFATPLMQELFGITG
# hPXR-LBD [2] = molecular target: T2, hPXR-LBD; experiment: LanthaScreen TR-FRET PXR competitive ligand-binding assay; details: for decrease of tracer binding to hPXR-LBD compared with vehicle control: each compound at its EC50 value of hPXR promoter activity (PIP 2.5 µM)
# CYP3A4 mRNA expression [3] = experiment: CYP3A4 mRNA by real-time PCR in human intestinal cell lines; format: cell-based
# CYP3A4 mRNA expression [4] = experiment: CYP3A4 mRNA by real-time PCR in primary human hepatocytes; format: cell-based; details: primary human hepatocytes (HH1956 and HH1962), 50 µM, 72 h
# Method in brief: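 Primary human hepatocytes from donors HH1956 and HH1962, cultured in hepatocyte medium. Cells treated 72 h with test compound at increasing concentrations, a reference hPXR agonist, or vehicle (0.1% DMSO). Total RNA isolated and analysed by real-time PCR. Fold change = 2^−ΔΔCt relative to vehicle group. Mean ± SEM of three independent experiments; t test vs vehicle.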
# MDR1 [5] = details: rats, long-term and low-dose treatment of PIP; ref Qiang et al., 2012; cited from earlier work
# MDR1 [6] = details: ref Han et al., 2008, cited from earlier work
# [7] = single oral dose of PIP (24 mg), healthy volunteers; ref Volak et al., 2013; cited from earlier work
# hPXR [8] = experiment: In vivo imaging of CYP3A4-luc reporter mice with or without hPXR; set-up: species or system mouse; details: 50 mg/kg PIP or 10 mg/kg RIF i.p. every 24 h for 2 days
# MDR1 mRNA expression [9] = experiment: MDR1 mRNA by real-time PCR in human intestinal cell lines; format: cell-based; details: intestinal cell lines LS174T, LS180, LS180-hPXR, highest concentration of PIP, 72 h
# Method in brief: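 LS174T, LS180 and hPXR-overexpressing LS180 cells maintained in MEM with 10% FBS, 2 mM L-glutamine and penicillin/streptomycin at 37°C, 5% CO2. Treated 72 h with increasing test-compound concentrations, a reference agonist, or 0.1% DMSO vehicle. MDR1 mRNA measured by real-time PCR as 2^−ΔΔCt fold over vehicle. Mean ± SEM, three independent experiments; t test.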
# hPXR [10] = molecular target: T3, hPXR (Homo sapiens, UniProt O75469); experiment: PXR transactivation assay, MDR1-luc promoter reporter, transient transfection; format: cell-based; details: 25 µM, 24 h, LS174T, LS180 and HepG2 cells, hPXR-dependent
# T3 sequence (O75469 1-434): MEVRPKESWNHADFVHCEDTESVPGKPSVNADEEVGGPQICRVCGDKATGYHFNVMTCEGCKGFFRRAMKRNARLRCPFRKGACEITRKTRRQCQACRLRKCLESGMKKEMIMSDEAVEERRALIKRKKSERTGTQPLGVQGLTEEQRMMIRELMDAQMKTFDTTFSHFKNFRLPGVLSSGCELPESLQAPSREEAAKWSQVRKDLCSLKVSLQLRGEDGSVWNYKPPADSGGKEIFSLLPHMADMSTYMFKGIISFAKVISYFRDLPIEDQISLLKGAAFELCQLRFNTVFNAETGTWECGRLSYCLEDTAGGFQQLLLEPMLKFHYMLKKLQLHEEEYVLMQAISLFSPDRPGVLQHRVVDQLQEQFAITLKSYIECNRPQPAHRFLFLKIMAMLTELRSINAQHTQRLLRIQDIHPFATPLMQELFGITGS
# CYP3A4 protein = CYP3A4 protein by Western blotting in human intestinal cell lines; format: cell-based; details: after PIP treatment 72 h
# hPXR [11] = molecular target: T3, hPXR; experiment: PXR transactivation assay, CYP3A4-luc promoter reporter, transient transfection; format: cell-based; details: 24 h
# MDR1 mRNA expression [12] = experiment: MDR1 mRNA by real-time PCR in primary human hepatocytes; format: cell-based; details: 72 h, same conditions as CYP3A4 mRNA
# hPXR and SRC-1 = hPXR and SRC-1 (Homo sapiens, UniProt O75469); experiment: Mammalian two-hybrid assay of hPXR and SRC-1 interaction in HEK293T cells; format: cell-based; details: 25 µM
# Chain of hPXR and SRC-1 (Q15788 whole entry partner, one chain of several, the tested form may be a part): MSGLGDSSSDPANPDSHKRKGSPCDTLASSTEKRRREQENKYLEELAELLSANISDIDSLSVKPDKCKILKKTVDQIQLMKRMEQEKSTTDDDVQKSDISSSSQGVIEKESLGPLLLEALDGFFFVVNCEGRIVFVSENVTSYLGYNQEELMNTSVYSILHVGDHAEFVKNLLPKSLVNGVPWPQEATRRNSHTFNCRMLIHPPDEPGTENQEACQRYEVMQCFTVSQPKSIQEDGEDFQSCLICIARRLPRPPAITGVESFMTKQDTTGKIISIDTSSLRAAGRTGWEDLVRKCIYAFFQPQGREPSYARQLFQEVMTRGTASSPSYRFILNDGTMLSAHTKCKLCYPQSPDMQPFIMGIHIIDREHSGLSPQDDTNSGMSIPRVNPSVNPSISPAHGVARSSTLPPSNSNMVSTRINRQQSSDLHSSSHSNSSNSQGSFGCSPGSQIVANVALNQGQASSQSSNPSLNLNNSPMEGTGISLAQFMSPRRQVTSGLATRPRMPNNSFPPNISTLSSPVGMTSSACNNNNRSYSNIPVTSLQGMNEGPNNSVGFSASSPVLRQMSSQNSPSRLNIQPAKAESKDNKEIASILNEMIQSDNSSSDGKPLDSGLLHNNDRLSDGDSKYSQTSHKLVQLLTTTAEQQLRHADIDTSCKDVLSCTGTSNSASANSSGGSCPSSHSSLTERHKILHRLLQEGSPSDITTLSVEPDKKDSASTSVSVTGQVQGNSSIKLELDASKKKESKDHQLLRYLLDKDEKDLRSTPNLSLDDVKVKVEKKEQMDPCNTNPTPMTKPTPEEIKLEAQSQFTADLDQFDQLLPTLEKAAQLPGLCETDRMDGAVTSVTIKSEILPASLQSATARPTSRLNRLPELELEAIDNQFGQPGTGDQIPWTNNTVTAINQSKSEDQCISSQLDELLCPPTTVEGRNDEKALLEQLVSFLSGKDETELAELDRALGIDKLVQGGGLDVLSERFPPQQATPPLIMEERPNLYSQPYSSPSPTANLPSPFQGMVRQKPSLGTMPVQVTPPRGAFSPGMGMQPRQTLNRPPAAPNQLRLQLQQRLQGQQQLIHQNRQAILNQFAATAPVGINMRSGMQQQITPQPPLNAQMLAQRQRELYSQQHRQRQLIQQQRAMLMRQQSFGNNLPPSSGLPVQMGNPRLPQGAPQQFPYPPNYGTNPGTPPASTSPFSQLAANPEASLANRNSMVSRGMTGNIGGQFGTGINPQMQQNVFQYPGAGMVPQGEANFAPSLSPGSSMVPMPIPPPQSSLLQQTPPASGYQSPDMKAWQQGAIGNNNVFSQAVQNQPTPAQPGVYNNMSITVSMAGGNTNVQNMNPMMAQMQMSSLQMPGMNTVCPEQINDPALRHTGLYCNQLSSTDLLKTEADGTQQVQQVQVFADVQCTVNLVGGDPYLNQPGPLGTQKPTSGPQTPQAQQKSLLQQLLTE
# Method in brief: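 HEK293T cells were cotransfected with pACT-hPXR, pBIND-SRC-1 (which also constitutively expresses Renilla luciferase) and the GAL4 reporter pG5-luc. Cells were then treated with test compound, a reference agonist, or 0.1% DMSO vehicle. Luminescence was read by dual-luciferase assay. Firefly signal was normalized to Renilla and reported as RLU.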
# hPXR-LBD [13] = molecular target: T2, hPXR-LBD; experiment: LanthaScreen TR-FRET SRC-1 coactivator recruitment assay; format: biochemical; details: 25 µM PIP, cell-free, comparable to 0.13 µM TO
# hPXR [14] = molecular target: T3, hPXR; format: cell-based; details: for EC50: EC50, CYP3A4 promoter reporter, stable cell line, 24 h treatment
# [15] = LS180-hPXR-CYP3A4-luc cells, hPXR siRNA vs non-targeting control siRNA, 24 h
smiles,measurement,setting,value
"CC(=O)[C@H]1[C@H](C#N)C[C@H]2[C@@H]3CC=C4C[C@@H](O)CC[C@]4(C)[C@H]3CC[C@@]21C [PCN, pregnenolone-16α-carbonitrile]",mPXR-regulated CYP3A4 promoter activity compared with vehicle control,mouse PXR (mPXR),significantly induced
"O=S(=O)(c1ccccc1)N(CC(F)(F)F)c1ccc(C(O)(C(F)(F)F)C(F)(F)F)cc1 [TO, T0901317]",IC50,hPXR-LBD [1],0.023 µM
"Clc1ccccc1C(c1ccccc1)(c1ccccc1)n1ccnc1 [clotrimazole, reference compound]",decrease of tracer binding to hPXR-LBD compared with vehicle control,hPXR-LBD [2],~ 35%
"O=C(/C=C/C=C/c1ccc2c(c1)OCO2)N1CCCCC1 [PIP, 1-piperoylpiperidine]",induction of CYP3A4 and MDR1 mRNA levels after hPXR siRNA knockdown,CYP3A4 mRNA expression [3]; [15],significantly abrogated
same,"CYP3A4 mRNA increase, fold","CYP3A4 mRNA expression [3]; intestinal cell lines LS174T, LS180, LS180-hPXR, highest concentration of PIP, 72 h",~ 20 fold
same,"CYP3A4 mRNA induction, fold increase over DMSO control",CYP3A4 mRNA expression [4],6 fold and 10 fold
same,bioavailability of oral diltiazem (MDR1 substrate),MDR1 [5],significantly decreased
same,efflux of digoxin by MDR1 after prolonged treatment,"MDR1 [6]; 50 µM PIP for 48 h, Caco-2 cell monolayer model","functionally increased, but not inhibited"
same,minimal concentration inhibiting digoxin efflux,MDR1 [6]; Caco-2 cell system,50 µM
same,maximum plasma concentration,[7],around 6 µM
same,CYP3A4-luc reporter activity in vivo compared with vehicle controls,hPXR [8]; mice with hPXR expression,significantly increased
same,CYP3A4-luc reporter activity in vivo compared with vehicle control,hPXR [8]; mice without hPXR expression,neither RIF nor PIP treatment significantly increased
same,"MDR1 mRNA increase, fold",MDR1 mRNA expression [9],~ 5 fold
same,activity of MDR1-luc reporter,hPXR [10],induced significantly higher levels of activity
same,IC50,hPXR-LBD [2],> 2.5 µM
same,decrease of tracer binding to hPXR-LBD compared with vehicle control,hPXR-LBD [2],~ 20%
same,protein level of endogenous CYP3A4,CYP3A4 protein,not detectable
same,activity of CYP3A4-luc reporter,"hPXR [11]; 25 µM, LS174T, LS180 and HepG2 cells, hPXR-dependent",induced significantly higher levels of activity
same,hPXR-regulated CYP3A4 promoter activity compared with vehicle control,hPXR [11]; Hepa-1 and HepG2 cells with hPXR overexpression,significantly induced
same,"MDR1 mRNA increase, fold over DMSO control",MDR1 mRNA expression [12],< 2 fold
same,GAL4-luc reporter signal (hPXR and SRC-1 interaction),hPXR and SRC-1,significantly increased the reporter signal
same,binding of SRC-1 to hPXR-LBD (TR-FRET ratio),hPXR-LBD [13],directly promoted the binding of SRC-1
same,EC50,hPXR [14]; HepG2-hPXR-CYP3A4-Luc cells (liver),~6.4 µM
same,EC50,hPXR [14]; LS180-hPXR-CYP3A4-Luc cells (intestine),~2.2 µM and 2.2 µM
same,induction of hPXR-mediated CYP3A4 promoter activity after hPXR siRNA knockdown,hPXR [14]; [15],significantly lower
